Assays:
Format in all cases: functional
Homo sapiens = species: Homo sapiens; test: Percent formation of compound upon incubation of 15 for 60 minutes with human P450 reductase microsomes in hypoxic condition in presence of NADPH and pCMBA at a concentration of 2 mM
Outline: (§1)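 Human or rat P450 reductase microsomes at 1 mg/mL protein, substrate 0.25 mM and cofactor 0.5 mM; pCMBA 2 mM where stated. Anaerobic samples purged with nitrogen 15–20 min in septum-sealed vials. 60 min at 37 °C, stopped with ice-cold methanol. Ketone metabolite quantified by HPLC (C-18, methanol/water 50:50, UV 254 nm) as percent of equimolar substrate. Mean of two experiments.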

Rattus norvegicus [1] = species: Rattus norvegicus; test: Tested for formation of compound upon incubation of compound 15 for 30 minutes with rat liver subcellular fractions in oxic condition in the presence of NADPH
Outline: (§2)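 Phenobarbital-induced rat liver S-9 fraction (2 mL) with 5 mM cofactor (NADPH, NADH, benzaldehyde or 2-hydroxypyrimidine), substrate 2.5 mM final, added in methanol/water 50:50; aerobic, 30 min at 37 °C. Quenched with ice-cold methanol, proteins spun down, supernatant analysed by reverse-phase C-18 HPLC, UV 254 nm; ketone metabolite given as percent of equimolar substrate; three experiments.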

Rattus norvegicus [2] = species: Rattus norvegicus; test: Percent formation of compound upon incubation of 15 with phenobarbit-induced rat liver microsomal fraction in oxic condition in presence of SKF-525A at a concentration of 2 mM
Outline: (§3)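 Phenobarbital-induced rat liver microsomes; inhibitors SKF-525A (in methanol) or pCMBA (in DMF) at 0–4 mM final. pCMBA preincubated 30 min before NADPH; SKF-525A incubated 15 min with microsomes and NADPH. Hypoxic samples nitrogen-purged. Substrate 2.5 mM added, 30 min at 37 °C. Ketone metabolite by HPLC at 254 nm as percent of substrate; % inhibition relative to no inhibitor. Mean of two experiments.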

Rattus norvegicus [3] = species: Rattus norvegicus; test: Percent formation of compound upon incubation of 15 with phenobarbit-induced rat liver microsomal fraction in oxic condition in presence of pCMBA at a concentration of 1 mM; outline: as §3
Rattus norvegicus [4] = species: Rattus norvegicus; test: Percent formation of compound upon incubation of 15 with phenobarbit-induced rat liver microsomal fraction in oxic condition in presence of pCMBA at a concentration of 4 mM; outline: as §3
Rattus norvegicus [5] = species: Rattus norvegicus; test: Percent inhibition of formation of compound upon incubation of 15 with phenobarbit-induced rat liver microsomal fraction in oxic condition in presence of SKF-525A at a concentration of 2 mM; outline: as §3
Rattus norvegicus [6] = species: Rattus norvegicus; test: Tested for formation of compound upon incubation of compound 15 for 30 minutes with rat liver cystolic fractions in hypoxic condition in the absence of cofactor
Outline: (§4)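 Phenobarbital-induced rat liver S-9, microsomal or cytosolic fraction with 5 mM cofactor (NADPH, NADH, benzaldehyde or 2-hydroxypyrimidine) or none. Substrate 2.5 mM final, added from methanol/water 50:50. Hypoxic vials purged with nitrogen 15–20 min. 30 min at 37 °C, quenched with ice-cold methanol. Ketone metabolite by HPLC at 254 nm as percent of equimolar substrate.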

Rattus norvegicus [7] = species: Rattus norvegicus; test: Tested for formation of compound upon incubation of compound 15 for 30 minutes with rat liver cystolic fractions in oxic condition in the presence of NADPH; outline: as §4
Rattus norvegicus [8] = species: Rattus norvegicus; test: Tested for formation of compound upon incubation of compound 15 for 30 minutes with rat liver microsomal fractions in hypoxic condition in the presence of NADPH; outline: as §4
Rattus norvegicus [9] = species: Rattus norvegicus; test: Tested for formation of compound upon incubation of compound 15 for 30 minutes with rat liver subcellular fractions in oxic condition in the presence of 2-hydroxypyrimidine; outline: as §2
Rattus norvegicus [10] = species: Rattus norvegicus; test: Tested for formation of compound upon incubation of compound 15 for 30 minutes with rat liver subcellular fractions in oxic condition in the presence of NADH; outline: as §2
Rattus norvegicus [11] = species: Rattus norvegicus; test: Percent formation of compound upon incubation of 15 with phenobarbit-induced rat liver microsomal fraction in hypoxic condition in presence of SKF-525A at a concentration of 1 mM; outline: as §3
Rattus norvegicus [12] = species: Rattus norvegicus; test: Percent formation of compound upon incubation of 15 with phenobarbit-induced rat liver microsomal fraction in hypoxic condition in presence of SKF-525A at a concentration of 2 mM; outline: as §3
Rattus norvegicus [13] = species: Rattus norvegicus; test: Tested for formation of compound upon incubation of compound 15 for 30 minutes with rat liver subcellular fractions in oxic condition in the presence of benzaldehyde; outline: as §2
Rattus norvegicus [14] = species: Rattus norvegicus; test: Tested for formation of compound upon incubation of compound 15 for 30 minutes with uninduced rat liver S-9 fractions in oxic condition in the presence of NADPH
Outline: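 Uninduced rat liver S-9 (22.5 mg/mL protein, 2 mL) with 5 mM NADPH or no cofactor, substrate 2.5 mM final; hypoxic samples nitrogen-purged 15–20 min in septum-sealed vials, else aerobic; 30 min at 37 °C. Methanol quench, centrifugation, C-18 HPLC with UV 254 nm; metabolite as percent of equimolar substrate. NADPH runs three experiments, no-cofactor runs two.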

Rattus norvegicus [15] = species: Rattus norvegicus; test: Percent formation of compound upon incubation of 15 for 60 minutes with rat P450 reductase microsomes in oxic condition in presence of NADPAH; outline: as §1
Rattus norvegicus [16] = species: Rattus norvegicus; test: Percent formation of compound upon incubation of 15 with phenobarbit-induced rat liver microsomal fraction in hypoxic condition in presence of SKF-525A at a concentration of 0 mM; outline: as §3
Rattus norvegicus [17] = species: Rattus norvegicus; test: Tested for formation of compound upon incubation of compound 15 for 30 minutes with rat liver subcellular fractions in hypoxic condition in the presence of benzaldehyde; outline: as §4
Rattus norvegicus [18] = species: Rattus norvegicus; test: Tested for formation of compound upon incubation of compound 15 for 30 minutes with rat liver microsomal fractions in oxic condition in the absence of cofactor; outline: as §4
Rattus norvegicus [19] = species: Rattus norvegicus; test: Percent inhibition of formation of compound upon incubation of 15 with phenobarbit-induced rat liver microsomal fraction in hypoxic condition in presence of pCMBA at a concentration of 0 mM; outline: as §3
Rattus norvegicus [20] = species: Rattus norvegicus; test: Percent inhibition of formation of compound upon incubation of 15 with phenobarbit-induced rat liver microsomal fraction in hypoxic condition in presence of pCMBA at a concentration of 4 mM; outline: as §3
Rattus norvegicus [21] = species: Rattus norvegicus; test: Percent inhibition of formation of compound upon incubation of 15 with phenobarbit-induced rat liver microsomal fraction in oxic condition in presence of pCMBA at a concentration of 0 mM; outline: as §3
Rattus norvegicus [22] = species: Rattus norvegicus; test: Percent inhibition of formation of compound upon incubation of 15 with phenobarbit-induced rat liver microsomal fraction in hypoxic condition in presence of SKF-525A at a concentration of 0 mM; outline: as §3
Rattus norvegicus [23] = species: Rattus norvegicus; test: Percent inhibition of formation of compound upon incubation of 15 with phenobarbit-induced rat liver microsomal fraction in hypoxic condition in presence of SKF-525A at a concentration of 2 mM; outline: as §3
Rattus norvegicus [24] = species: Rattus norvegicus; test: Percent inhibition of formation of compound upon incubation of 15 with phenobarbit-induced rat liver microsomal fraction in hypoxic condition in presence of SKF-525A at a concentration of 4 mM; outline: as §3
Rattus norvegicus [25] = species: Rattus norvegicus; test: Percent inhibition of formation of compound upon incubation of 15 with phenobarbit-induced rat liver microsomal fraction in oxic condition in presence of SKF-525A at a concentration of 0 mM; outline: as §3
Rattus norvegicus [26] = species: Rattus norvegicus; test: Percent inhibition of formation of compound upon incubation of 15 with phenobarbit-induced rat liver microsomal fraction in oxic condition in presence of SKF-525A at a concentration of 1 mM; outline: as §3
Rattus norvegicus [27] = species: Rattus norvegicus; test: Percent formation of compound upon incubation of 15 for 60 minutes with rat P450 reductase microsomes in hypoxic condition in presence of NADPAH; outline: as §1

For `CCC(=O)c1ccccc1O`, which Formation (Homo sapiens) is on record?
Its Formation is 0.6%.

What about the Formation (Rattus norvegicus [1]) of the same molecule?
Its Formation is 80.9%.

What about the Formation (Rattus norvegicus [2]) of the same molecule?
Its Formation is 38.5%.

And the Formation (Rattus norvegicus [3])?
The Formation was 0.5%.

And the Formation (Rattus norvegicus [4])?
The Formation was 0.7%.

What about the inhibition (Rattus norvegicus [5]) of the same molecule?
Its inhibition is 14%.

And the Formation (Rattus norvegicus [6])?
Its Formation is 1.4%.

And the Formation (Rattus norvegicus [7])?
The Formation was 0.7%.

And the Formation (Rattus norvegicus [8])?
Its Formation is 93%.

What about the Formation (Rattus norvegicus [9]) of the same molecule?
The Formation was 0.6%.

And the Formation (Rattus norvegicus [10])?
Its Formation is 14.8%.

What about the Formation (Rattus norvegicus [11]) of the same molecule?
Its Formation is 54.6%.

What about the Formation (Rattus norvegicus [12]) of the same molecule?
Its Formation is 50.3%.

What about the Formation (Rattus norvegicus [13]) of the same molecule?
Its Formation is 0.7%.

What about the Formation (Rattus norvegicus [14]) of the same molecule?
The Formation was 9.1%.

What about the Formation (Rattus norvegicus [15]) of the same molecule?
Its Formation is 1.5%.

What about the Formation (Rattus norvegicus [16]) of the same molecule?
Its Formation is 70.8%.

What about the Formation (Rattus norvegicus [17]) of the same molecule?
The Formation was 2%.

What about the Formation (Rattus norvegicus [18]) of the same molecule?
The Formation was 0.6%.

And the inhibition (Rattus norvegicus [19])?
The inhibition was 0%.

What about the inhibition (Rattus norvegicus [20]) of the same molecule?
Its inhibition is 99%.

And the inhibition (Rattus norvegicus [21])?
The inhibition was 0%.

And the inhibition (Rattus norvegicus [22])?
Its inhibition is 0%.

What about the inhibition (Rattus norvegicus [23]) of the same molecule?
Its inhibition is 29%.

And the inhibition (Rattus norvegicus [24])?
Its inhibition is 36%.

And the inhibition (Rattus norvegicus [25])?
Its inhibition is 0%.

And the inhibition (Rattus norvegicus [26])?
Its inhibition is 18%.

What about the Formation (Rattus norvegicus [27]) of the same molecule?
The Formation was 1.7%.

Source: ChEMBL document CHEMBL1145922, “1,2-benzisoxazole phosphorodiamidates as novel anticancer prodrugs requiring bioreductive activation” (J Med Chem, 2003)
